# Vif imaging: blocks HIV Vif function | HEK293T cells, Vif self-association by quenched fluorescence, imaging, 24 h | inhibition, % at 7.49 µM | hit rate 0.35% among 340,000 | AID 602346; in the data active means inhibition above about 50%, passing the limit was not always enough; inconclusive means no clear call, values can overlap the other calls; inactive means below about 31%
# SR-BI DiI-HDL act: enhances SR-BI lipid uptake from DiI-HDL; CHO ldlA[mSR-BI] cells, DiI-HDL uptake fluorescence, 3 h; 100 = double the neutral-control signal; activation, % at 12.5 µM; hit rate 0.096% among 320,000;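 active means mean replicate activation of at least 60% and every replicate at or above 60%; inconclusive means mean or all-replicate condition met, but not both; inactive means mean below 60% and not all replicates reaching 60%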;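 further: 0% = median plate neutral-control signal and 100% = twice that signal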
#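 Material: SR-BI-overexpressing, LDLR-lacking CHO cells; schedule: compound exposure 3 h, 37 °C; reagent: DiI-labelled HDL at 10 µg/mL final; technique: bottom-read fluorescence, 550/595 nm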
# H9c2 TAG inh: inhibitors of triacylglycerol accumulation. inhibition, % at 12.5 µM. H9c2 cells, Nile Red lipid (TAG) fluorescence; cells loaded with 200 µM oleic acid. hit rate 0.66% among 230,000;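 active means pattern-corrected inhibition of lipid staining of at least 50% with the nuclear-stain viability signal not falling by more than 50%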;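 further: 0% = DMSO wells and 100% = triacsin C control wells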
# SR-BI HDL uptake: mouse SR-BI HDL lipid transfer inhibition. Q61009. ldlA[mSR-BI] CHO cells, DiI-HDL uptake fluorescence, 3 h. inhibition, % at 12.5 µM. hit rate 0.96% among 320,000. AID 488896;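 active means mean replicate inhibition of at least 70% and a set share of replicates each scoring 70 or more; inconclusive means meets just one of the two criteria; inactive means fails both criteria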;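 further: 0% = median of neutral control wells and 100% = median of positive control wells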
# Target sequence (Q61009 whole entry, looked up): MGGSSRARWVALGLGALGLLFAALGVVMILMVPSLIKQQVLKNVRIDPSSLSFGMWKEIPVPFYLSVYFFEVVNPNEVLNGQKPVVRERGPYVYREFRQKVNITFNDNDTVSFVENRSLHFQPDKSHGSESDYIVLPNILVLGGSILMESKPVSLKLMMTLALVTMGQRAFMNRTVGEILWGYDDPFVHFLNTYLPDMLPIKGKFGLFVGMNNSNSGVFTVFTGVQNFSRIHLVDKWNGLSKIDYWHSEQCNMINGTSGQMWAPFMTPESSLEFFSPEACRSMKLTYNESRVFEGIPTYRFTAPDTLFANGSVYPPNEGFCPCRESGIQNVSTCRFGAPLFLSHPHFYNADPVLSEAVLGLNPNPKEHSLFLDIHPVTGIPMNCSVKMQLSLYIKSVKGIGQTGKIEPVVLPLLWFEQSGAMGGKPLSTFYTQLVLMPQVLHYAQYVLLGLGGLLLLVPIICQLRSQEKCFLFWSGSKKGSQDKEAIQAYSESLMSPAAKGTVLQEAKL
# SMARCA2 activ: increases SMARCA2 function in MMTV reporter cells | AID 652017 | MG213 cells, MMTV-luciferase reporter, dexamethasone, overnight | activation, % at 9.1 µM | hit rate 1% among 370,000; in the data active means activation above about 7.8%;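 further: 0% = vehicle wells and 100% = reference activator wells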
# The depositor's hits bear a star; i = inactive; u = inconclusive; x = not tested or not shown. Compounds with a hit are over-represented: about 2.5% of the library has one in this group of screens.
SMILES,Vif imaging,SR-BI DiI-HDL act,H9c2 TAG inh,SR-BI HDL uptake,SMARCA2 activ
COc1cc(Cl)c(C)cc1NC(=O)CSc1cc(Cl)ccc1Cl,-6.3,-82.4,x,82.4*,2.2
N#C/C(=C\c1ccc(N2CCOCC2)o1)C(=O)NCC1CCCO1 (stereo unspecified),111.2*,17.2,x,-17.2,0.6
CCOC(=O)N1CCN(C(=O)C[C@H]2C[C@@]3(C(=O)OC)C(=C[C@H](COCc4ccccc4)O[C@@H]3C)N(Cc3ccco3)C2=O)CC1,x,x,x,x,-2.1
CC(C)CNS(=O)(=O)CC1NCc2ccccc21 (stereo unspecified),x,x,x,x,-0.7
CCSc1nc(-c2ccc(OC)cc2)cc(-c2ccccc2)c1C#N,x,-79.8,x,79.8*,1.4
CNC[C@@H](CC1CCCCC1)NC[C@H](CC(C)C)NCCc1cccc(C(F)(F)F)c1,3.5,22.7,134.4*,-22.7,-6.8
CC(=O)Nc1cccc(NC(=O)c2cc(-c3cccnc3)nc3ccc(Cl)cc23)c1,-7.6,-73.3,5.1,73.3*,1.7
CN1CCN(Cc2cn(C)nc2-c2ccccc2F)CC1c1ccccc1 (stereo unspecified),-3.9,-4.3,-3.2,4.3,1.2
O=C(CSc1nnc(-c2ccccc2)n1-c1ccccc1)Nc1ccc(Oc2ccccc2)cc1,x,x,x,x,1.7
COC(=O)[C@]12C[C@H](CC(=O)NCc3ccccc3)C(=O)N(Cc3ccccc3)C1=C[C@H](C(C)C)O[C@@H]2C1CC1,x,x,x,x,-5.8
CC(=O)c1cccc(Nc2c([N+](=O)[O-])c(=O)oc3ccccc23)c1,-4.9,9.1,9.4,-9.1,-1.6
COC(=O)[C@]12C[C@H](CC(=O)NCCCN3CCCC3=O)C(=O)N(CCC3=CCCCC3)C1=C[C@H](C(C)(C)C)O[C@@H]2C,x,x,x,x,-5.1
O=C(Nc1ccc(C(=O)N2CCOCC2)cc1)c1cc(-c2cccnc2)nc2ccc(Cl)cc12,-7.9,-79.0,-75.3,79.0*,4.8
COc1ccccc1C(C[N+](=O)[O-])c1c(N)n(C)c(=O)n(C)c1=O (stereo unspecified),10.2,x,52.5*,x,-3.4
Cc1ccccc1CN1CCCCC(NC(=O)c2ccccc2C(F)(F)F)C1=O (stereo unspecified),x,x,x,x,-1.7
Cc1csc(NC(=O)CSc2ncnc3c2cnn3-c2ccccc2Cl)n1,73.4*,5.5,x,-5.5,x
Cc1ccc(S(=O)(=O)N2CCCc3nc(-c4ccccc4)ccc32)cc1,x,x,x,x,-1.3
CN(Cc1ccc(Cl)c(Cl)c1)C(C(=O)NCc1ccccc1)c1ccco1 (stereo unspecified),x,x,x,x,-0.3
O=C(NCCc1ccc(Cl)cc1)C1CCN(C(=O)c2sccc2-n2cccc2)CC1,-16.8,-55.9,-15.7,55.9,-4.9
COc1ccc(-c2cc(NC(=O)Cc3c(C)[nH]c4ccccc34)ccc2Nc2cccnc2)cc1OC,x,x,x,x,-1.4
CCOC(=O)C(=N/O)/C(C)=N/NC(=O)C(=O)Nc1cc(Cl)ccc1Cl,-5.5,-80.8,11.8,80.8*,-2.0
CCOC(=O)C(C(=O)OCC)C(C(=O)OCC)N1CCOCC1 (stereo unspecified),x,22.0,98.6*,-22.0,2.8
COc1ccc2oc(=O)c(-c3csc(Nc4ccc(O)cc4)n3)cc2c1,22.3,-84.0,15.2,84.0*,-1.7
CCOC(=O)CNC(=O)N1CCCC(CNS(=O)(=O)Cc2ccccc2)C1 (stereo unspecified),12.6,17.9,-2.0,-17.9,-3.2
Cc1cccc(NC(=O)Nc2nc3ncccn3c2-c2ccc(F)cc2)c1,x,x,x,x,-1.8
SMILES,Vif imaging,SR-BI DiI-HDL act,H9c2 TAG inh,SR-BI HDL uptake,SMARCA2 activ
Cc1sc2nc(SCC(=O)Nc3cccc(C(=O)O)c3)[nH]c(=O)c2c1C,12.5,18.0,-0.8,-18.0,-1.3
CCC1=NN(C(=O)c2ccccc2O)C(O)(c2ccccc2)C1 (stereo unspecified),-7.6,-119.5,31.0,119.5*,3.0
Cc1cc(/C=N\NC(=O)COc2cccc3cccnc23)c(C)n1-c1ccc(Br)cc1,-2.4,-21.1,x,21.1,-1.3
COc1ccc(/C=C/C2=CC(C)(C)NC(=S)N2)cc1OC,-0.4,-83.3,x,83.3*,-1.8
Cc1nn(-c2ccccc2)c(C)c1/C=N/NC(=O)c1cc(-c2cccc3ccccc23)n[nH]1,-4.8,-73.2,x,u,6.5
Cc1cccc(NC(=O)C2C(C(=O)O)C3C=CC2C32CC2)c1C (stereo unspecified),42.4,-38.5,-11.2,38.5,0.6
Cc1ccc(C(=O)NC(N2CCCC2)C(Cl)(Cl)Cl)cc1 (stereo unspecified),56.4*,-1.5,-19.5,1.5,-2.6
COc1cc2c(cc1NC(=S)Nc1cccc(C(F)(F)F)c1)oc1ccccc12,0.9,-75.4,3.2,75.4*,0.6
Cc1cc(C(=O)Nc2cccnc2)no1,5.5,9.1,x,-9.1,x
Cc1ccc2sc(NC(=O)c3cccc(N4C(=O)CCC4=O)c3)nc2c1C,2.8,-94.4,7.4,94.4*,-2.0
O=C(N1CCN(S(=O)(=O)c2ccc(Cl)cc2)CC1)n1ccnc1,0.1,65.1*,-1.6,-65.1,-1.2
Cc1ccccc1Cn1cc(NC(=O)c2nn(C)cc2Cl)cn1,-14.1,1.9,x,-1.9,-0.9
CCOc1ccc2nc(SCC(=O)N(C)C3CCS(=O)(=O)C3)[nH]c2c1 (stereo unspecified),4.2,2.7,18.5,-2.7,-4.9
CN1CCN(c2cc3c(c4c2[nH]c2ccccc24)C(=O)CC(C)(C)C3)CC1,0.8,-26.6,54.1*,26.6,-2.5
CC(=O)Nc1ccc(NC(=S)NC(=O)/C=C/c2ccco2)cc1,2.5,-9.5,9.6,9.5,-2.5
CCCCCCCC(=O)Nc1ccc(C(=O)N/N=C/c2cccc([N+](=O)[O-])c2)cc1,0.2,-86.9,172.1,86.9*,1.2
COc1cc(Cl)c(C)cc1NC(=O)CN1C(=O)C2CC=CCC2C1=O (stereo unspecified),58.8*,-62.6,1.2,62.6,-0.1
COCCSc1nnc(NS(=O)(=O)c2ccccc2)s1,56.4*,8.7,5.9,-8.7,-0.3
CC(=O)C1=C(C)N(Cc2ccc(F)cc2)C(=S)NC1c1cccc(F)c1 (stereo unspecified),x,x,x,x,-0.8
CC(C)(C)OC(=O)NCCCCCNC(=O)c1[nH]cnc1C(=O)Nc1cccc(Cl)c1,-3.9,-23.2,-25.8,23.2,1.5
COc1ccc(C=NNC(=O)Cc2cc(=O)[nH][nH]2)c(OC)c1,x,x,x,x,-6.1
Cc1ccc(SCn2nnc3ccccc3c2=O)c(C)c1,-0.4,x,-5.6,x,5.5
O=C(CCc1ccccc1)NC(=S)Nc1cccc(C(=O)O)c1,-5.2,19.7,-2.5,-19.7,5.7
Cc1nc(CS(=O)(=O)c2ccc(Cl)cc2)cc(Sc2ccccc2Cl)n1,-0.7,-10.8,-5.5,10.8,2.4
Cc1ccc(C(=O)OCC(=O)N2c3ccccc3NC(=O)C2(C)C)cc1S(=O)(=O)N1CCCCC1,-9.1,-84.1,-13.5,84.1*,-2.4
CC1(S(=O)(=O)O)CC(=O)c2ccccc2C1=O (stereo unspecified),174.5*,-1.5,-4.0,1.5,-3.4
COc1ccc(C(=O)Nc2ccc(NC(=O)c3ccco3)c(Cl)c2)cc1OC,-2.1,-74.6,x,74.6*,-1.9
Nc1nc(SCC(=O)c2ccc(Br)s2)n[nH]1,3.3,640.8*,x,i,-1.0
CC1(C)CC(=O)C/C(=N/NC(=O)c2ccc(-c3ccccc3)cc2)C1,1.3,-20.0,x,20.0,-1.1

# High-throughput results as filed in PubChem.
